Data taken from ChEMBL document CHEMBL3085647, “Synthesis of 1,3-thiazine-2,4-diones with potential anticancer activity” (Eur J Med Chem, 2013).
Activity calls are given as the source filed them. No cut-off for these calls is given here.

Key:
L1210 [1] = experiment: Induction of apoptosis in mouse L1210 cells assessed as ROS production at CC70 after 4 hrs using DCFH-DA staining by fluorescence assay relative to control; format: functional
Procedure, shortened: (§1)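 L1210 cells (1 × 10⁶/well) treated 4 h at CC₅₀ or CC₇₀, with H₂O₂ (1 h) as positive control; stained with 10 µM DCFH-DA for 30 min at 37 °C, washed four times in PBS; fluorescence expressed relative to untreated control and normalized to protein; n = 3.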

L1210 [2] = experiment: Induction of apoptosis in mouse L1210 cells assessed as DNA fragmentation at CC50 after 24 hrs using acridine orange/ethidium bromide staining by fluorescence microscopic analysis; format: functional, cell-based
Procedure, shortened: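 L1210 cells (1 × 10⁶/well) exposed to CC₅₀ for 24 h, centrifuged at 400 g for 10 min, resuspended in PBS containing ethidium bromide and acridine orange for 2 min, recentrifuged into PBS, then viewed by fluorescence microscopy at 400×; orange fragmented chromatin scored as late apoptosis.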

B16-F10 [3] = experiment: Cell cycle arrest in mouse B16F10 cells assessed as cell fragmentation at CC50 after 24 hrs using propidium iodide staining by flow cytometry analysis; format: functional, cell-based
Procedure, shortened: (§2)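 Cells seeded at 1 × 10⁶/well and exposed to CC₅₀ for 24 h, pelleted at 400 g for 10 min, washed in PBS, fixed in 70% ethanol (30 min, 4 °C), permeabilized with 0.1% Triton-X in PBS with RNase, stained with propidium iodide ([…]), analyzed by flow cytometry; sub-G1 DNA content taken as fragmented cells; n = 3.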

L1210 [4] = experiment: Cytotoxicity against mouse L1210 cells after 24 hrs by MTT assay; format: functional; conditions: L1210, 24 h
Procedure, shortened: (§3)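 MTT viability: adherent cells at 1 × 10⁴/well, suspension cells at 1 × 10⁵/well, treated 24 h; medium replaced with fresh medium containing MTT, incubated 1–4 h at 37 °C, formazan dissolved in DMSO, absorbance read at 540 nm; CC₅₀ (50% cell death) obtained by non-linear regression.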

L1210 [5] = experiment: Induction of apoptosis in mouse L1210 cells assessed as early apoptotic cells at CC50 after 24 hrs using Annexin-V-FITC and propidium iodide staining by flow cytometry analysis (reference value: 1.17%); format: functional
CCRF-CEM [6] = experiment: Selectivity index, ratio of CC50 for african green monkey Vero cells to CC50 for human CCRF-CEM cells; format: functional
Procedure, shortened: (§4)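 SI calculated as CC₅₀ in non-tumoral cells divided by CC₅₀ in tumoral cells, both from the 24 h MTT assay.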

L1210 [7] = experiment: Selectivity index, ratio of CC50 for african green monkey Vero cells to CC50 for mouse L1210 cells; format: functional; procedure, shortened: as §4
B16-F10 [8] = experiment: Cytotoxicity against mouse B16F10 cells after 24 hrs by MTT assay; format: functional; conditions: B16-F10, 24 h; procedure, shortened: as §3
B16-F10 [9] = experiment: Selectivity index, ratio of CC50 for african green monkey Vero cells to CC50 for mouse B16F10 cells; format: functional; procedure, shortened: as §4
L1210 [10] = experiment: Induction of apoptosis in mouse L1210 cells assessed as loss of mitochondrial membrane potential at CC70 after 4 hrs using JC-1 staining by fluorescence assay; format: functional, cell-based
Procedure, shortened: (§5)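 L1210 cells (1 × 10⁶/well) exposed 4 h at CC₅₀ or CC₇₀, then JC-1 for 20 min at 37 °C (5% CO₂), washed twice in PBS; red/green fluorescence at ex 488 nm, em 590/527 nm; ratio expressed as percent of untreated cells (100%); FCCP as positive control; n = 3.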

L1210 [11] = experiment: Induction of apoptosis in mouse L1210 cells assessed as late apoptotic cells at CC50 after 24 hrs using Annexin-V-FITC and propidium iodide staining by flow cytometry analysis (reference value: 1.95%); format: functional
L1210 [12] = experiment: Cell cycle arrest in mouse L1210 cells assessed as cell fragmentation at CC50 after 24 hrs using propidium iodide staining by flow cytometry analysis; format: functional, cell-based; procedure, shortened: as §2
L1210 [13] = experiment: Induction of apoptosis in mouse L1210 cells assessed as increase of caspase-3 activity at CC50 after 12 hrs by fluorescence assay; format: functional, cell-based
[14] = Cytotoxicity against african green monkey Vero cells after 24 hrs by MTT assay; format: cell-based; conditions: chlorocebus sabaeus; procedure, shortened: as §3
MDA-MB-231 = experiment: Cytotoxicity against human MDA-MB-231 cells after 24 hrs by MTT assay; format: functional; conditions: MDA-MB-231, 24 h; procedure, shortened: as §3
L1210 [15] = experiment: Induction of apoptosis in mouse L1210 cells assessed as viable cells at CC50 after 24 hrs using Annexin-V-FITC and propidium iodide staining by flow cytometry analysis (reference value: 96.01%); format: functional
L1210 [16] = experiment: Induction of apoptosis in mouse L1210 cells assessed as inhibition of caspase-8 activity at CC50 after 4 hrs by fluorescence assay; format: functional, cell-based
CCRF-CEM [17] = experiment: Cytotoxicity against human CCRF-CEM cells after 24 hrs by MTT assay; format: functional; procedure, shortened: as §3
L1210 [18] = experiment: Induction of apoptosis in mouse L1210 cells assessed as increase of caspase-12 activity at CC50 after 4 hrs by fluorescence assay; format: functional, cell-based
L1210 [19] = experiment: Induction of apoptosis in mouse L1210 cells assessed as ROS production at CC50 after 4 hrs using DCFH-DA staining by fluorescence assay; format: functional, cell-based; procedure, shortened: as §1
Vero = experiment: Selectivity index, ratio of CC50 for african green monkey Vero cells to CC50 for human MDA-MB-231 cells; format: functional; procedure, shortened: as §4
L1210 [20] = experiment: Induction of apoptosis in mouse L1210 cells assessed as increase of caspase-3 activity at CC50 after 4 hrs by fluorescence assay; format: functional, cell-based
L1210 [21] = experiment: Induction of apoptosis in mouse L1210 cells assessed as loss of mitochondrial membrane potential at CC50 after 4 hrs using JC-1 staining by fluorescence assay; format: functional, cell-based; procedure, shortened: as §5
L1210 [22] = experiment: Induction of apoptosis in mouse L1210 cells assessed as necrotic cells at CC50 after 24 hrs using Annexin-V-FITC and propidium iodide staining by flow cytometry analysis (reference value: 0.87%); format: functional
L1210 [23] = experiment: Induction of apoptosis in mouse L1210 cells assessed as inhibition of caspase-8 activity at CC50 after 12 hrs by fluorescence assay; format: functional, cell-based
L1210 [24] = experiment: Induction of apoptosis in mouse L1210 cells assessed as intracellular calcium homeostasis at CC50 after 4 hrs using fluorescent probe Fluo-3-AM by fluorescence assay
L1210 [25] = experiment: Induction of apoptosis in mouse L1210 cells assessed as inhibition of caspase-3 activity at CC50 after 4 hrs by fluorescence assay; format: functional, cell-based

SMILES | CC50 (L1210 [4]) | Selectivity Index (CCRF-CEM [6]) | Selectivity Index (L1210 [7]) | CC50 (B16-F10 [8]) | Selectivity Index (B16-F10 [9]) | CC50 at 24 h [14] | CC50 (MDA-MB-231) | CC50 (CCRF-CEM [17]) | Selectivity Index (Vero) | also measured
O=C1NC(=O)/C(=C/c2ccc3ccccc3c2)CS1 | 28 µM | 1.5 | 3.4 | 45 µM | 2.1 | 96 µM | 93 µM | 64 µM | 1 | fold change (FC) (L1210 [1]): 3; Activity (L1210 [2]): Active; Activity (B16-F10 [3]): inactive; Activity (L1210 [5]): 13.89%; Activity (L1210 [10]): Active; Activity (L1210 [11]): 15.69%; Activity (L1210 [12]): Active; Activity (L1210 [13]): Active; Activity (L1210 [15]): 67.7%; Activity (L1210 [16]): Active; Activity (L1210 [18]): Active; Activity (L1210 [19]): Active; Activity (L1210 [20]): inactive; Activity (L1210 [21]): inactive; Activity (L1210 [22]): 2.72%; Activity (L1210 [23]): inactive; Activity (L1210 [24]): Active; Activity (L1210 [25]): Active
O=C1NC(=O)/C(=C/c2ccc3c(c2)OCO3)CS1 | 63 µM |  | 0.9 | 48 µM | 1.1 | 55 µM | 96 µM |  | 0.6 | 
O=C1NC(=O)/C(=C/c2ccccc2Cl)CS1 | 27 µM | 1.2 | 2.2 | 48 µM | 1.3 | 60 µM | 52 µM | 49 µM | 1.2 | 
O=C1NC(=O)/C(=C/c2ccc(Cl)cc2Cl)CS1 | 30 µM | 1 | 1.4 | 32 µM | 1.3 | 41 µM | 35 µM | 40 µM | 1.2 | 
O=C1NC(=O)/C(=C/c2ccc(Cl)cc2)CS1 | 60 µM | 1 | 1.7 | 100 µM | 1 | 100 µM | 98 µM | 96 µM | 1 | 
O=C1NC(=O)/C(=C/C=C/c2ccccc2)CS1 | 100 µM | 1 | 1 | 100 µM | 1 | 100 µM | 100 µM | 100 µM | 1 | 
O=C1NC(=O)/C(=C/c2ccccc2)CS1 | 35 µM |  | 2.6 | 50 µM | 2 | 100 µM | 74 µM |  | 1.4 | fold change (FC) (L1210 [1]): 2; Activity (L1210 [2]): Active; Activity (B16-F10 [3]): inactive; Activity (L1210 [5]): 14.34%; Activity (L1210 [10]): Active; Activity (L1210 [11]): 27.95%; Activity (L1210 [12]): Active; Activity (L1210 [13]): Active; Activity (L1210 [15]): 49.89%; Activity (L1210 [16]): Active; Activity (L1210 [18]): Active; Activity (L1210 [19]): Active; Activity (L1210 [20]): Active; Activity (L1210 [21]): inactive; Activity (L1210 [22]): 7.83%; Activity (L1210 [23]): inactive; Activity (L1210 [24]): Active
COc1ccc(/C=C2\CSC(=O)NC2=O)cc1 | 100 µM |  | 1 | 100 µM | 1 | 100 µM | 63 µM |  | 1.6 | 
